According to ChEMBL document CHEMBL1221347, “Identification of 3',4',5'-trimethoxychalcone analogues as potent inhibitors of Helicobacter pylori-induced inflammation in human gastric epithelial cells” (Bioorg Med Chem Lett, 2010):
Values after ≈ are worked out from the molar mass of the structure shown. Active and inactive are the calls of the source. The calls are words filed in the database; no cut-off is given here.

Legend:
Helicobacter pylori [1] = assay: Inhibition of Helicobacter pylori-induced inflammation in human AGS cells assessed as reduction of IL-8 production at 10 uM by ELISA; type: functional
Summary of the method: (§1)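 IL-8 in culture supernatants measured from H. pylori-infected AGS cells pre-treated with compound at 2.5, 5.0 or 10.0 µM. Inhibition calculated against DMSO control-treated cells. Values are mean ± SD of at least three independent experiments.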

Helicobacter pylori [2] = assay: Inhibition of Helicobacter pylori-induced inflammation in human AGS cells assessed as reduction of NF-kappaB activity at 2.5 uM after 6 hrs by luciferase reporter gene assay relative to control; type: functional
Summary of the method: (§2)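 AGS cells transfected with an NF-κB luciferase reporter construct. Cells were treated with compound (2.5–10 µM) and infected with H. pylori, then luciferase expression was measured. Activity is expressed relative to DMSO-treated control. Antibiotics at 2.5 µM served as reference. Values are mean ± SD of at least three independent experiments.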

Helicobacter pylori [3] = assay: Antibacterial activity against multidrug-resistant Helicobacter pylori v1354; type: functional
Summary of the method: (§3)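 Minimum bactericidal concentration (MBC), expressed in µM, determined against H. pylori reference strain Hp 26695 and the clinical isolates v1254 and v1354. Both isolates are resistant to metronidazole and clarithromycin. Amoxicillin, clarithromycin and metronidazole served as standard antimicrobial comparators.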

Helicobacter pylori [4] = assay: Inhibition of Helicobacter pylori invasion into human AGS cells at 10 uM after 6 hrs; type: functional
Summary of the method: (§4)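 AGS cells, untreated or treated with compound, then infected with H. pylori at MOI 50 for 6 h. Bacterial adhesion to, or invasion into, the cells was measured. Compounds tested at 2.5, 5.0 and 10.0 µM. DMSO vehicle and antibiotic controls at 2.5 µM. Values are mean ± SD of at least six independent experiments; Student's t-test against DMSO-treated cells.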

AGS = assay: Cytotoxicity against human AGS cells assessed as cell viability at 0.5 ug/ml by MTT assay; type: cell-based; conditions: in the assay text read “0.5 mg/ml” for “0.5 ug/ml”
Summary of the method: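 MTT viability assay on AGS human gastric epithelial cells, run at 0.5 mg/ml, the top concentration used in the H. pylori growth test.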

Helicobacter pylori [5] = assay: Antibacterial activity against multidrug-resistant Helicobacter pylori v1254; type: functional; summary of the method: as §3
Helicobacter pylori [6] = assay: Inhibition of Helicobacter pylori invasion into human AGS cells at 5 uM after 6 hrs; type: functional; summary of the method: as §4
Helicobacter pylori [7] = assay: Inhibition of Helicobacter pylori adhesion into human AGS cells at 10 uM after 6 hrs; type: functional; summary of the method: as §4
Helicobacter pylori [8] = assay: Antibacterial activity against Helicobacter pylori Hp 26695; type: functional; summary of the method: as §3
Helicobacter pylori [9] = assay: Inhibition of Helicobacter pylori-induced inflammation in human AGS cells assessed as reduction of NF-kappaB activity at 10 uM after 6 hrs by luciferase reporter gene assay relative to control; type: functional; summary of the method: as §2
Helicobacter pylori [10] = assay: Inhibition of Helicobacter pylori-induced inflammation in human AGS cells assessed as reduction of NF-kappaB activity after 6 hrs by luciferase reporter gene assay relative to control; type: functional; summary of the method: as §2
Helicobacter pylori [11] = assay: Inhibition of Helicobacter pylori-induced inflammation in human AGS cells assessed as reduction of IL-8 production at 2.5 uM by ELISA; type: functional; summary of the method: as §1
Helicobacter pylori [12] = assay: Inhibition of Helicobacter pylori invasion into human AGS cells at 2.5 uM after 6 hrs; type: functional; summary of the method: as §4
Helicobacter pylori [13] = assay: Inhibition of Helicobacter pylori-induced inflammation in human AGS cells assessed as reduction of IL-8 production at 5 uM by ELISA; type: functional; summary of the method: as §1
Helicobacter pylori [14] = assay: Inhibition of Helicobacter pylori adhesion into human AGS cells at 5 uM after 6 hrs; type: functional; summary of the method: as §4
Helicobacter pylori [15] = assay: Inhibition of sHelicobacter pylori adhesion into human AGS cells at 2.5 uM after 6 hrs; type: functional; summary of the method: as §4
Helicobacter pylori [16] = assay: Inhibition of Helicobacter pylori-induced inflammation in human AGS cells assessed as reduction of NF-kappaB activity at 5 uM after 6 hrs by luciferase reporter gene assay relative to control; type: functional; summary of the method: as §2

| Compound | inhibition at 10 µM (Helicobacter pylori [1]) [%] | inhibition at 2.5 µM (Helicobacter pylori [2]) [%] | MBC (Helicobacter pylori [3]) [µM] | inhibition (Helicobacter pylori [4]) | Activity (AGS) | MBC (Helicobacter pylori [5]) [µM] | inhibition (Helicobacter pylori [6]) | MBC (Helicobacter pylori [8]) [µM] | inhibition at 10 µM (Helicobacter pylori [9]) [%] | inhibition (Helicobacter pylori [10]) | inhibition at 2.5 µM (Helicobacter pylori [11]) [%] | inhibition (Helicobacter pylori [12]) | inhibition at 5 µM (Helicobacter pylori [13]) [%] | inhibition (Helicobacter pylori [2]) | inhibition at 2.5 µM (Helicobacter pylori [12]) [%] | inhibition at 2.5 µM (Helicobacter pylori [15]) [%] | inhibition at 5 µM (Helicobacter pylori [14]) [%] | also measured |
| --- | --- | --- | --- | --- | --- | --- | --- | --- | --- | --- | --- | --- | --- | --- | --- | --- | --- | --- |
| COc1ccc(/C=C/C(=O)c2cc(OC)c(OC)c(OC)c2)cc1 | 59.4 | 14.7 | 100 (≈ 32.8 µg/mL) | Active | Non-toxic | 100 (≈ 32.8 µg/mL) | Active | 100 (≈ 32.8 µg/mL) | 66 | Dose-dependent effect | 8 | inactive | 23.4 | – | – | – | – | inhibition (Helicobacter pylori [7]): Active; inhibition (Helicobacter pylori [14]): Active |
| Cc1ncc([N+](=O)[O-])n1CCO [METRONIDAZOLE] | 81.9 | – | 800 (≈ 137 µg/mL) | – | – | 400 (≈ 68.5 µg/mL) | – | 25 (≈ 4.28 µg/mL) | – | – | – | – | – | inactive | 20 | – | – | – |
| COc1cc(/C=C/C(=O)c2cc(OC)c(OC)c(OC)c2)ccc1O | – | 86.1 | 12.5 (≈ 4.3 µg/mL) | – | Non-toxic | 12.5 (≈ 4.3 µg/mL) | – | 12.5 (≈ 4.3 µg/mL) | 99.9 | Dose-dependent effect | – | – | – | – | 57.6 | 88.2 | 98.8 | inhibition at 10 µM (Helicobacter pylori [4]): 100%; inhibition at 5 µM (Helicobacter pylori [6]): 91%; inhibition at 5 µM (Helicobacter pylori [16]): 98.6% |
| COc1cccc(/C=C/C(=O)c2cc(OC)c(OC)c(OC)c2)c1OC | 87 | 39.8 | 25 (≈ 8.96 µg/mL) | Active | Non-toxic | 50 (≈ 17.9 µg/mL) | Active | 25 (≈ 8.96 µg/mL) | 90.6 | Dose-dependent effect | 24.6 | inactive | 65.2 | – | – | 66.6 | 73.3 | inhibition at 10 µM (Helicobacter pylori [7]): 99.9% |
| CC[C@H]1OC(=O)[C@H](C)[C@@H](O[C@H]2C[C@@](C)(OC)[C@@H](O)[C@H](C)O2)[C@H](C)[C@@H](O[C@@H]2O[C@H](C)C[C@H](N(C)C)[C@H]2O)[C@](C)(OC)C[C@@H](C)C(=O)[C@H](C)[C@@H](O)[C@]1(C)O [CLARITHROMYCIN] | 81.9 | – | 25 (≈ 18.7 µg/mL) | – | – | 50 (≈ 37.4 µg/mL) | – | 1.6 (≈ 1.2 µg/mL) | – | – | – | – | – | inactive | > 90 | – | – | – |
| CC1(C)S[C@@H]2[C@H](NC(=O)[C@H](N)c3ccc(O)cc3)C(=O)N2[C@H]1C(=O)O [AMOXICILLIN] | 81.9 | – | 12.5 (≈ 4.57 µg/mL) | – | – | 12.5 (≈ 4.57 µg/mL) | – | 12.5 (≈ 4.57 µg/mL) | – | – | – | – | – | inactive | > 90 | – | – | – |
